Assay results taken from ChEMBL document CHEMBL3244081, “Potential antitumor agents. 31. Quantitative structure-activity relationships for the antileukemic bis(guanylhydrazones)” (1979).

Legend:
[1] = system: L1210; assay: Anti-leukemic activity against mouse L1210 cells allografted in ip dosed DBA2 mouse assessed as increase in host lifespan administered qd for 1 to 4 days; format: functional
[2] = system: L1210; assay: Anti-leukemic activity against mouse L1210 cells allografted in ip dosed DBA2 mouse assessed as optimum drug dose required for the effect administered qd for 1 to 4 days; format: functional
[3] = Binding affinity to DNA (unknown origin) assessed as decrease in velocity of L1210 DNA-dependent DNA polymerase reaction
[4] = Displacement of ethidium from poly[d(A-T)]-poly[d(A-T)] DNA (unknown origin) by fluorimetric assay
How it was run: (§1)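 Relative binding to the synthetic duplex polymers was measured as fluorimetric displacement of bound ethidium, following the method of the earlier studies. Compounds were made up as 2 mM aqueous stock solutions, either from weighed salts or, where material was scarce, with the concentration set from published UV absorbance data before final dilution.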

[5] = Displacement of ethidium from poly[d(G-C)]-poly[d(G-C)] DNA (unknown origin) by fluorimetric assay; how it was run: as §1

N=C(N)N/N=C/C/C=N/NC(=N)N
log(activity) [1]: <1.4 | log optimum dose [2]: 2.3 | logIC50 [3]: > 3

N=C(N)NN=C1C=CC(=NNC(=N)N)C=C1
log(activity) [1]: <1.4 | log optimum dose [2]: 1.88 | logIC50 [3]: 2.85 | C50 [4]: 22 µM | C50 [5]: 200 µM

N=C(N)N/N=C/CCC/C=N/NC(=N)N
log(activity) [1]: <1.4 | log optimum dose [2]: 1.87 | logIC50 [3]: > 3 | C50 [4]: 70 µM | C50 [5]: 81 µM

Cl.N=C(N)N/N=C/c1ccc(/C=N/NC(=N)N)cc1
log(activity) [1]: 1.84 | log optimum dose [2]: 1.6 | logIC50 [3]: 1.9 | C50 [4]: 2.9 µM | C50 [5]: 7.6 µM

CCC(/C=N/NC(=N)N)=N\NC(=N)N.Cl
log(activity) [1]: <1.4 | log optimum dose [2]: 2 | logIC50 [3]: 2.87 | C50 [4]: 112 µM | C50 [5]: 248 µM

C/C(=N\NC(=N)N)c1ccc(NC(=O)Nc2ccc(/C(C)=N/NC(=N)N)cc2)cc1
log(activity) [1]: 2.47 | log optimum dose [2]: 1.4 | logIC50 [3]: 1.95 | C50 [4]: 0.43 µM | C50 [5]: 1.3 µM

N=C(N)N/N=C/c1ccc(NC(=O)Nc2ccc(/C=N/NC(=N)N)cc2)cc1
log(activity) [1]: 2.08 | log optimum dose [2]: 1.48 | logIC50 [3]: 1.95 | C50 [4]: 0.3 µM | C50 [5]: 0.69 µM

CC(/C=N/NC(=N)N)=N\NC(=N)N [MITOGUAZONE]
log(activity) [1]: 2 | log optimum dose [2]: 1.7 | logIC50 [3]: 2.85 | C50 [4]: 34 µM | C50 [5]: 128 µM

C/C(=N\NC(=N)N)c1ccc(NC(=N)Nc2ccc(/C(C)=N/NC(=N)N)cc2)cc1
log(activity) [1]: 1.82 | log optimum dose [2]: 0.7 | logIC50 [3]: 1.6 | C50 [4]: 0.08 µM | C50 [5]: 0.2 µM

CNC(=N)N/N=C/C(C)=N/NC(=N)NC
log(activity) [1]: <1.4 | log optimum dose [2]: 2.3 | logIC50 [3]: 2.81 | C50 [4]: 27 µM | C50 [5]: 111 µM

Cl.N=C(N)N/N=C/c1ccc(-c2ccc(/C=N/NC(=N)N)cc2)cc1
log(activity) [1]: 1.63 | log optimum dose [2]: 1.3 | logIC50 [3]: 1.6 | C50 [4]: 0.14 µM | C50 [5]: 1 µM

C/C(=N\NC(=N)N)c1cccc(NC(=O)Nc2cccc(/C(C)=N/NC(=N)N)c2)c1
log(activity) [1]: 2.1 | log optimum dose [2]: 1.48 | logIC50 [3]: 1.6 | C50 [4]: 0.42 µM | C50 [5]: 1.6 µM

C/C(=N\NC(=N)N)c1ccc(NC(=S)Nc2ccc(/C(C)=N/NC(=N)N)cc2)cc1
log(activity) [1]: 1.97 | log optimum dose [2]: 1.4 | logIC50 [3]: 2.11 | C50 [4]: 1.2 µM | C50 [5]: 3.4 µM

CC(=N\NC(=N)N)/C(C)=N/NC(=N)N
log(activity) [1]: <1.4 | log optimum dose [2]: 2.18 | logIC50 [3]: 2.7 | C50 [4]: 14 µM | C50 [5]: 51 µM

N=C(N)NCCCCCCCCCCNC(=N)N [SYNTHALIN]
log(activity) [1]: 2.11 | log optimum dose [2]: 0.6 | logIC50 [3]: > 3 | C50 [4]: 127 µM | C50 [5]: 191 µM

CC(/C=N/N(C)C(=N)N)=N\N(C)C(=N)N
log(activity) [1]: <1.4 | log optimum dose [2]: 2.18 | logIC50 [3]: > 3 | C50 [4]: 103 µM | C50 [5]: 379 µM

N=C(N)c1ccc(/C=C/c2ccc(C(=N)N)cc2O)cc1 [HYDROXYSTILBAMIDINE]
log(activity) [1]: 1.85 | log optimum dose [2]: 1.87 | logIC50 [3]: 1.6 | C50 [4]: 1.2 µM | C50 [5]: 6.7 µM
